# A selection: hits, their analogues and other compounds. The true share with any hit is near 4.1%.
# KCNQ1 act: potentiators or activators of KCNQ1 channel, primary screen, cell-based, thallium flux, high-throughput | CHO-K1 KCNQ1, thallium flux FluxOR fluorescence; stronger effect = higher value | B-score at 10 µM | 0.35% of 310,000 active;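 active means fluorescence ratio B-score, a plate-corrected score, at least three library SD, with initial intensity B-score within 5 SD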
# Target sequence (P51787 whole entry, looked up): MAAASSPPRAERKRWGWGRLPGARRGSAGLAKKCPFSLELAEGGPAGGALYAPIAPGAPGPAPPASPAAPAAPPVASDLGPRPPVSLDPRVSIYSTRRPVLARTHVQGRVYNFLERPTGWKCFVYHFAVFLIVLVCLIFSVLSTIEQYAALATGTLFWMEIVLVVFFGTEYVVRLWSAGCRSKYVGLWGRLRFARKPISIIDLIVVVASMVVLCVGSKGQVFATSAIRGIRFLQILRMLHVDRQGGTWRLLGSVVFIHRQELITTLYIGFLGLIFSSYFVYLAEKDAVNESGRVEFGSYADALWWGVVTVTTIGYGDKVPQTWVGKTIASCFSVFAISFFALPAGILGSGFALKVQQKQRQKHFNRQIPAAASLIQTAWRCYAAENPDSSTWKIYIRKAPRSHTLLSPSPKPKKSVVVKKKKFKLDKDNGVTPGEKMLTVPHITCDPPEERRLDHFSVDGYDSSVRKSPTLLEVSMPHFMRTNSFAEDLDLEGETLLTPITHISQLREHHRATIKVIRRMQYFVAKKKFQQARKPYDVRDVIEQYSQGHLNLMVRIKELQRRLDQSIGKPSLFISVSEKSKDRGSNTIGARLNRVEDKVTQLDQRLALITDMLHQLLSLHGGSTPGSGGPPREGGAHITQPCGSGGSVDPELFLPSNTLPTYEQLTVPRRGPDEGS
#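 assay system = CHO-K1 cells stably expressing KCNQ1 | medium = assay buffer, equal DMSO in all wells | timing = 37 °C overnight plating, 90-min dark dye load, 20-min compound pretreatment | measured by = kinetic FluxOR thallium fluorescence, 10-s 1-Hz baseline, 110-s post-stimulus read | measure = fluorescence change relative to baseline, converted to B score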
# KCC2 mod: KCC2 cotransporter modulators, thallium flux, primary screen, cell-based, HEK293 KCC2, FluoZin-2 fluorescence, MLSMR; KCC2 cells, thallium flux FluoZin-2 fluorescence; 2.2% of 190,000 active; Solute carrier family 12 member 5 (Homo sapiens), Q9H2X9; B-score of Tl+ flux slope (higher = more flux/activation; lower = inhibition) at 10 µM;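 active means thallium flux slope and its plate-corrected score both differing from the plate sample mean at a set confidence after two filtering rounds, in either direction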;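 further: slope of fluorescence scaled to starting intensity during 10 to 20 s after thallium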
# KCNK3 inh: human KCNK3 channel inhibitors, primary screen, CHO cells, FluxOR thallium flux, B-score; Potassium channel subfamily K member 3 (Homo sapiens), O14649; 0.84% of 340,000 active; AID 602410, 2012; FluxOR fluorescence; stronger effect = lower value; B-score at 10 µM;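 active means B-score under library mean minus 4 SD, starting fluorescence ratio at most library mean plus 5 SD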;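 further: more negative B-score means stronger inhibition of thallium flux through KCNK3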
# KCNQ1 inh: inhibitors of human KCNQ1 channel, primary screen, cell-based, thallium flux, high-throughput | Potassium voltage-gated channel subfamily KQT member 1 (Homo sapiens), P51787 | CHO-K1 KCNQ1, FluxOR thallium flux fluorescence; stronger effect = higher value | B-score at 10 µM | 1.3% of 310,000 active | AID 2642, 2010;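 active means compounds whose thallium flux B-score, printed positive for inhibition, exceeds three library SD while starting fluorescence stays within three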;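 further: channel opened by potassium depolarization with thallium stimulus after 20 min compound exposure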
# KCNK9 block: KCNK9 potassium channel inhibitors, primary screen, HEK293 cells, thallium flux; B-score at 10 µM; 1.2% of 310,000 active; FluxOR thallium flux fluorescence; stronger effect = lower value; AID 488922, 2010;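 active means ratio B-score over 3 SD below the library mean, with starting fluorescence within 5 SD of its mean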;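 further: negative B-score means less thallium flux so channel inhibition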
# hERG rescue: hERG rescue from dofetilide block, primary screen, cell-based, CHO-hERG, FluxOR thallium flux, dofetilide IC70; Voltage-gated inwardly rectifying potassium channel KCNH2 (Homo sapiens), Q12809; dofetilide IC70 present; activation (rescue from dofetilide block), less the hit threshold, % at 10 µM; 0.51% of 310,000 active; AID 1511, 2009;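 active means activation above the mean of controls blocked by dofetilide plus 5 SD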;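 further: thallium influx through hERG after potassium depolarization seen as dye fluorescence rise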
# KCNK9 inh conf: KCNK9 potassium channel inhibitors, confirmation, HEK293 cells, thallium flux, duplicate; shares compounds with KCNK9 block; FluxOR thallium flux fluorescence; AID 492992, 2010; inhibition, % at 10 µM; 43% of 4,900 active;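 active means thallium signal inhibited by more than 5 SD of the compound-free buffer control wells, on both duplicate plates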;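 further: 0% = assay buffer control wells without compound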
# Kir2-1 spec: mouse Kir2.1 channel inhibition, confirmation, selectivity assay for KCNK9 modulator project, cell-based, HEK293, thallium flux; shares compounds with KCNK9 block; Kir2.1 cells, FluxOR thallium flux fluorescence; inhibition, % at 10 µM; 4% of 4,900 active; AID 492993, 2010;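 active means thallium signal drop more than 5 SD beyond the mean of the no-compound control wells, seen in both duplicate plates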;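 further: signal is fluorescence rise after thallium addition divided by baseline fluorescence; plate controls were assay buffer only for no effect and full block by chlorpromazine control for full effect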
# HEK293 Tl ctr: thallium flux in non-induced HEK293 cells, confirmation, counter-screen for KCNK9 inhibitor project, cell-based, second counter screen, non-induced KCNK9-HEK293 | 40% of 4,900 active | FluxOR thallium flux | inhibition, % at 10 µM | shares compounds with KCNK9 block;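 active means thallium signal drop beyond 5 SD of the untreated control mean, on both duplicate plates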;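 further: plate controls were buffer only IC0 wells for no effect and SID17386958 at its maximal inhibitory level for full effect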
# * = called active by the depositor; i = inactive; nt = no result given.
SMILES,KCNQ1 act,KCC2 mod,KCNK3 inh,KCNQ1 inh,KCNK9 block,hERG rescue,KCNK9 inh conf,Kir2-1 spec,HEK293 Tl ctr
COc1ccc(S(=O)(=O)N2CCCCC2)cc1NC(=O)c1ccc(OC)c(OC)c1,nt,nt,i,nt,nt,nt,nt,nt,nt
Cc1cc(C)nc(N/C(=N\S(=O)(=O)Cc2ccccc2)Nc2ccccc2Br)n1,i,3.6,i,i,-9.38*,-9.0,40.5%*,i,i
CCOC(=O)c1ccccc1N/C=C/C(=O)c1ccccc1,i,nt,i,i,-15.8*,-5.3,69.0%*,i,35.5%*
Cn1c(SCc2ccccc2)nnc1-c1cccs1,i,1.18,i,i,i,-7.3,nt,nt,nt
O=C(NC(C1CC1)C1CC1)C1CCC(=O)N(CCCN2CCCC2=O)C1 (stereo not drawn),i,nt,i,i,i,-4.5,nt,nt,nt
CCOC(=O)CSc1nc(C)cc(C)c1C#N,i,-0.157,i,i,i,-2.2,nt,nt,nt
CC(C)OCCCNC(=O)C1CCN(S(=O)(=O)N2CCCC2)CC1,i,0.693,i,i,-8.1*,-20.6,i,i,i
N#CCc1ccc(NC(=O)CSc2nnc(C3CC3)n2C2CC2)cc1,nt,nt,i,nt,nt,nt,nt,nt,nt
O=C(Cn1c(=O)n(-c2cccc(C(F)(F)F)c2)c(=O)c2sccc21)NCC1CCCO1 (stereo not drawn),i,nt,i,i,i,-8.2,nt,nt,nt
CN(C)/N=C/c1ccc(Sc2ccccc2[N+](=O)[O-])o1,i,-1.58,i,i,i,-7.2,i,i,i
CC(=O)N1CCN(S(=O)(=O)c2cccc(C(=O)NCCC3=CCCCC3)c2)CC1,i,nt,i,i,i,-12.5,nt,nt,nt
Cc1cc(/C=c2/sc3nc4ccccc4n3c2=O)c(C)n1-c1ccccn1,i,nt,i,i,i,-12.1,nt,nt,nt
Cc1ccccc1NC(=O)CN1C(=O)NC2(CCCCCCC2)C1=O,nt,nt,i,nt,nt,nt,nt,nt,nt
O=C(COc1ccc2ccccc2c1)NNC(=O)c1cnccn1,i,0.426,i,i,i,-4.2,nt,nt,nt
S=c1[nH]nc(-c2cc3c(s2)-c2ccccc2CC3)o1,71*,94.8*,i,i,i,133.6*,i,i,i
CCOc1cc(CN2CCN(c3cccc(C(F)(F)F)c3)CC2)ccc1O,i,-0.0919,i,i,i,-21.1,i,i,i
Cc1cccc(C2NC(c3cccc(C)c3)C(C)C(=O)C2C)c1 (stereo not drawn),i,nt,i,i,i,-12.2,nt,nt,nt
Cc1ccc(F)c(NC(=O)/C(C#N)=C(\O)c2ccc(C(C)(C)C)cc2)c1,i,-5.63*,i,7*,i,-11.5,i,i,i
CN(c1cccc(NC(=O)CN(c2ccc(Cl)c(Cl)c2)S(=O)(=O)c2ccccc2)c1)S(C)(=O)=O,i,-1.16,i,i,i,-13.7,nt,nt,nt
O=C(c1cc(-c2ccc(Cl)cc2)n[nH]1)N1CCN(C(=O)c2ccco2)CC1,i,nt,i,i,i,-6.1,nt,nt,nt
O=C(C[n+]1ccc(/C=C/c2ccccc2)cc1)c1ccc2c(c1)OCCO2,i,-0.679,i,i,i,-7.6,nt,nt,nt
CC(=O)C(Cc1ccccc1)NC(=O)COC(=O)CCN1C(=O)C2CC=CCC2C1=O (stereo not drawn),i,nt,i,i,i,-11.4,nt,nt,nt
CCOC(=O)C1CCCN(C(=O)Cn2c(=O)c3cccn3c3cccnc32)C1 (stereo not drawn),i,nt,i,i,i,-1.7,nt,nt,nt
COc1ccc(NC(=O)c2cccs2)cc1O,i,nt,i,i,i,-6.7,nt,nt,nt
Brc1ccc(N/N=C(/N=Nc2nn[nH]n2)c2ccccc2)cc1,i,nt,i,12*,i,-6.9,i,i,i
SMILES,KCNQ1 act,KCC2 mod,KCNK3 inh,KCNQ1 inh,KCNK9 block,hERG rescue,KCNK9 inh conf,Kir2-1 spec,HEK293 Tl ctr
COc1ccc(NC(=O)C2CCCN2C(=O)Nc2ccccc2)cc1OC (stereo not drawn),i,-0.0282,i,i,i,-5.6,nt,nt,nt
CC[n+]1c(/C=C/N(C)c2ccccc2)n(-c2ccccc2)c2ccc(-c3nc4ccccc4s3)cc21,i,nt,-9.74*,15*,-16.5*,-30.7,89.5%*,78.0%*,76.5%*
CS(=O)(=O)N(CC(=O)N1CCOCC1)c1cc(Cl)ccc1Cl,i,nt,i,i,i,-1.7,nt,nt,nt
O=C1C=C(C2OC(CO)C(O)C2O)C(=O)N1 (stereo not drawn),nt,nt,i,nt,nt,nt,nt,nt,nt
COc1ccc(Cl)cc1NC(=S)Nc1cccnc1,i,0.722,i,i,i,-3.5,nt,nt,nt
O=C(O)c1cnc(-c2ccccc2)nc1Sc1ccc(Cl)cc1Cl,i,nt,i,i,i,-2.9,i,i,i
Cc1cccc(N2CCN(C(=O)c3ccc4nc(-c5ccco5)c(-c5ccco5)nc4c3)CC2C)c1 (stereo not drawn),i,0.822,i,i,-8.78*,-20.4,45.0%*,i,i
CCC(C)NC(=O)c1ccccc1NC(=O)c1ccc(CSc2ccc(C)cc2)cc1 (stereo not drawn),i,nt,i,i,i,-12.9,i,i,i
Cc1nn(C)cc1/C=N/NC(=S)Nc1ccc(Cl)cc1Cl,i,3.59,i,i,i,-6.4,nt,nt,nt
O=C(CN1C(=O)S/C(=C\c2cc(Cl)c(O)c(Cl)c2)C1=O)Nc1ccccc1,i,nt,i,i,i,11.9*,i,i,i
CCOc1ccccc1N1CCN(C(=O)c2cc3c(C)cc(C)cc3[nH]2)CC1,i,nt,i,i,-8.29*,-6.2,i,i,i

# Source: PubChem (several laboratories)
